The EternaBench riboswitch data

System: MS2 coat protein
Assay: apparent Kd, MS2 coat protein; higher = weaker binding; RNA-MaP array; FMN 200 µM where present
How it was run: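 Each design was made on Illumina sequencing-chip clusters by stalled E. coli RNA polymerase and titrated with SNAP-549-labelled MS2 coat protein from 0.7 or 1.5 nM, doubling to 3 µM, in the absence and then the presence of constant ligand. The buffer was 100 mM Tris-HCl pH 7.5, 80 mM KCl, 4 mM MgCl2, BSA, DTT, yeast tRNA and Tween-20. The apparent Kd is the median of filtered per-cluster fits of binding curves, with green signal normalised to red-channel RNA signal and control-cluster median Fmax.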

[1] = designed as: ON switch for flavin mononucleotide, no ligand
[2] = ligand present: flavin mononucleotide, designed as: ON switch for flavin mononucleotide
[3] = designed as: OFF switch for flavin mononucleotide, no ligand
[4] = ligand present: flavin mononucleotide, designed as: OFF switch for flavin mononucleotide

| Sequence | apparent Kd [1] [nM] | apparent Kd [2] [nM] | apparent Kd [3] [nM] | apparent Kd [4] [nM] |
| --- | --- | --- | --- | --- |
| GUAGCUAUCGGAGGAUAUUCAUACCGGAAACGGACAUGAGGAUCACCCAUGUGGCGAAAGCCAUGGGAGAAGGCCGAUAGCUAC | 606 | 131 |  |  |
| GUAGCUAUCGGAGGAUAUUCAUACUGGAAACGGACAUGAGGAUCACCCAUGUGGCGAAAGCCUUGGGAGAAGGCUGAUAGCUAC | 139 | 7.72 |  |  |
| GUAGGCGACCAGAAGGGUGACAUGAGGAUCACCCAUGUAGAUGUGUUCCCGCUUGGGAGCCGUCCACAGGAUAUGGUUGCUUAG | 66.5 | 42.5 |  |  |
| GUAGGGAUUACAUGAGGAUCACCCAUGUCAGAACGGGUAAUCAGAAGGUAUUAUUAGGGAGAGGGUAAGGAUAUGAUUUUUUAU | 433 | 344 |  |  |
| GUAGGGUCAGGAUAUACUGGCUGAGGGAUGUAUUGUAGUUGGUAGAAGGGACAUGAGGAUCACCCAUGUAAGUA |  |  | 35.4 | 34 |
| GUAGUGUAGUGAGGAUAUACGAGAUCGAUAGAUCGGCGAUCCAAUAAUACAUGAGGAUCACCCAUGUAGAAGGCACUUCACUAC |  |  | 7.26 | 98.8 |
| GUAUCUUACCGAGGAUAUUUACGAUUAGUGUAGACAUGAGGAUCACCCAUGUGGCGUUAGUCACGGGAGAAGGCGGUUUGAUAC | 92.2 | 20.5 |  |  |
| GUAUUUAUAUAAGGAUAUAAGUCUAGGACAUGAGGAUCACCCAUGUGUGUCUUAGAAGGUAUAUGGGUAAUACUGUUACAGUAA | 226 | 112 |  |  |
| GUAUUUGAAGUAAGGAUAUGCCUCUGGAAACGGAGGUAGAAGGUACAUGAGGAUCACCCAUGUUUCUCUCUUGG |  |  | 16.9 | 27.3 |
| GUAUUUUUACAGAAGGUGUAUUACAUGAGGAUCACCCAUGUUUUAUGGAAUAAAGAUUUUAUUUACAAGGAUAUGUACUAUUUU | 31.7 | 20.6 |  |  |
| GUCAGCUCGUCAGGAUAUACAUGAUAGAUCGAUUAAUUAAUUAAUUUAACAUGAGGAUCACCCAUGUAGAAGGGACGAGCUGAC |  |  | 80.1 | 71.9 |
| GUCAGCUCGUCAGGAUAUACGUCACUGCGUCAGCAGUGUGGUAAGAUCACAUGAGGAUCACCCAUGUAGAAGGGACGAGCUGAU |  |  | 14.1 | 291 |
| GUCAGCUCGUGAGGAUAUACAACACUGCUUCGGCAGUGUAAUAAGAUCACAUGAGGAUCACCCAUGUAGAAGGCACGAGCUGAU |  |  | 12 | 250 |
| GUCAGCUCGUGAGGAUAUACAACACUGCUUCGGCAGUGUAUUAAGAUCACAUGAGGAUCACCCAUGUAGAAGGCACGAGCUGUU |  |  | 13.8 | 305 |
| GUCAGCUCGUGAGGAUAUACAACACUGCUUCGGCAGUGUAUUAAGAUCACAUGAGGAUCACCCAUGUAGAAGGCACGAGCUUAU |  |  | 13.5 | 233 |
| GUCAGCUCGUGAGGAUAUACAACACUGCUUCGGUAGUGUAUUAAGAUCACAUGAGGAUCACCCAUGUAGAAGGCACGAGCUGAU |  |  | 15.1 | 268 |
| GUCAGCUCGUGAGGAUAUACAACAGUGCUUCGGCAGUGUAUUAAGAUCACAUGAGGAUCACCCAUGUAGAAGGCACGAGCUGAU |  |  | 13.1 | 207 |
| GUCAGCUCGUGAGGAUAUACAUGAUAGAUCGAUUAAUUAAUUAAUUUAACAUGAGGAUCACCCAUGUAGAAGGUACGAGCUGAU |  |  | 61.6 | 45.2 |
| GUCAGCUCGUGAGGAUAUACAUGUGCUGGAAACAGCAUUAUAUUUUUCACAUGAGGAUCACCCAUGUAGAAGGCACGAGCUGAU |  |  | 16.3 | 27 |
| GUCAGCUCGUGAGGAUAUACAUGUGCUGGAGACAGCACUAAAGAUUUCACAUGAGGAUCACCCAUGUAGAAGGCACGAGCUGAU |  |  | 16.4 | 37.4 |
| GUCAGCUCGUGAGGAUAUACAUGUGCUGGAGACAGCAUUAAAUAAUUCACAUGAGGAUCACCCAUGUAGAAGGCACGAGCUGAU |  |  | 17.8 | 38.8 |
| GUCAGCUCGUGAGGAUAUACAUGUGCUGGAUACAGCAUUAUAUUUUUCACAUGAGGAUCACCCAUGUAGAAGGCACGAGCUGAU |  |  | 16.6 | 29.9 |
| GUCAUACAUGAGGAUCACCCAUGUAAGGAUAUGCUAGCGGUCGGAAGAAUGACUGCUAGCAGAAGGUACAUGAU |  |  | 64.1 | 121 |
| GUCCUACAUGAGGAUCACCCAUGUGAGGAUAUGUGGUUAGCUGCUAGGUAGUUAGUAUGCAGAAGGUACGUGAA |  |  | 14.8 | 15.5 |
| GUCGAAGCCGUACUGGUCGACGGUCAGGAUAUACAUGAGGAUCACCCAUGUGCUAUUGAUACUAUGUAGAAGGGACCCACCGCA |  |  | 13.3 | 19 |
| GUCGGAAACGACAAAAGUAGCAUAGGAGAAGGCAUGUCAUAAGACAUGAGGAUCACCCAUGUGCAUGAGGAUAUCCUAUGCUAC | 5.53 | 4.98 |  |  |
| GUCGGAAACGACAAAAGUAUGGAUCCAGAAGGCAUGAAACAUGAGGAUCACCCAUGUCUAAGACAUGAGGAUAUGGAUCCAUAC | 7.11 | 3.78 |  |  |
| GUCGUGUGAGGAUAUCGAUUAUGGAAGUCUAGAUCCAUACGCGAGAAGGCACAUGAGGAUCACCCAUGUAAUGG |  |  | 337 | 96.1 |

| Sequence | apparent Kd [1] [nM] | apparent Kd [2] [nM] | apparent Kd [3] [nM] | apparent Kd [4] [nM] |
| --- | --- | --- | --- | --- |
| GUCGUGUGAGGAUAUCUGAUGUCUAACUUCGGUUAGACAUCAGAGAAGGCACAUGAGGAUCACCCAUGUCCGAC |  |  | 195 | 298 |
| GUCGUGUGAGGAUAUGCACGAGUGACAGGGAGGCUGUCACAGCAGAAGGUACAUGAGGAUCACCCAUGUGAAAU |  |  | 29.1 | 24.2 |
| GUCUCGAUGUAGAAGGCCGCGUCCGGCUCACGCGGAGGAUAUACAUGAGGAUCACCCAUGUGUCUGUGGCUAAUAUGGUACGGA |  |  | 41.8 | 234 |
| GUCUGGUUAGGAUAUACAGUGUCCACGAGUUAGUUGCCCUAACAUGAGGAUCACCCAUGUAGAAGGAGCGAGAA |  |  | 22.2 | 22.6 |
| GUCUUUAAGGUAGGAUAUAGUAUGAUGGUUUAAUUAGAAGGAUCUCACAUGAGGAUCACCCAUGUAAUAGGAUUACCCAUGUAU |  |  | 60.9 | 43.4 |
| GUGAAACAUGAGGAUCACCCAUGUCAGGAUAUGAUACUAUGUACUUCGGUACAUAGUAUCAGAAGGGACAGUGA |  |  | 77.9 | 101 |
| GUGAACAUGAGGAUCACCCAUGUAGCUCACUGCCAGUGGCUACAGGAUAUAGCACCUCGAGAGUGCUAGAAGGGUGGCCUAGAA | 106 | 33.9 |  |  |
| GUGAAGAUAGCAGGAUAUCUAUUUCCUACAUGAGGAUCACCCAUGUAGGUGAUCAGCCGAGUAAAGGAGAAGGGCUAUCUUUAC | 22.8 | 9.29 |  |  |
| GUGAAGAUAGCAGGAUAUUUAUUUCCUACAUGAGGAUCACCCAUGUAGGUGAUCAGCCGAGUAAAGGAGAAGGGCUAUCUUUAC | 30.9 | 21.3 |  |  |
| GUGAAGAUAUCAGGAUAUCUAUUUCCUACAUGAGGAUCACCCAUGUAGGUGAUCAGCCGAGUAAAGGAGAAGGGAUAUCUUUAC | 23.6 | 10.1 |  |  |
| GUGAAGUAAGGAUAUACAUGAGGAUCACCCAUGUGGAGGAAGGUGAUGGGAGUAGGUAGUAGAAGGUACGAGGA |  |  | 140 | 128 |
| GUGACGAUGUAAGGAUAUGCAGUGGAUAACACUGCAGAAGGUACAUGAGGAUCACCCAUGUAACUCUAAUAAUAAUAACGUCAC |  |  | 12.1 | 17 |
| GUGCACAUUCGAGGAUAUCGGAGAGAGAUCCUUCGAGAAGGCGAUUCAUGCUGUAUUAUUCUGGACAUGAGGAUCACCCAUGUG | 230 | 101 |  |  |
| GUGCAUACGUGAGGAUAUGUAUUAGAUAGUGGUACAGAAGGCAUGUCUGAUGACAUGAGGAUCACCCAUGUUGGCACAAUGCGC | 51.5 | 30.2 |  |  |
| GUGCCUUGGGAGAAGGCCCAAUGCAAAGCAUAGGGAGGAUAUCCAUAUAAUAAAUAAACAUGAGGAUCACCCAUGUGGCACAAA | 19.4 | 12 |  |  |
| GUGGCACAUGAGGAUCACCCAUGUCAGGAUAUCGCGUGGUUUUUUGCGGCCGCGCGCGCGAGAAGGGACGUCUU |  |  | 39.2 | 38.1 |
| GUGGUAUUCGUAGGAUAUCCGUCGCCACCGUGUGGAGAAGGACGAACAUGAGGAUCACCCAUGUAUCAUGGUGUGGACGUUGUC |  |  | 80.2 | 88.4 |
| GUGGUCAGACAUGAGGAUCACCCAUGUGGAAUAAAUAACACACAGGAUAUCGAAUAUAAAAUAUACGAGAAGGGUGGAUUGGUG | 388 | 209 |  |  |
| GUGGUCAGACAUGAGGAUCACCCAUGUGGAAUAAAUAACAGACAGGAUAUAUAAUAUAGGAUAUAGUAGAAGGGUCGAUUGGUG | 81.9 | 85.8 |  |  |
| GUGGUCAGACAUGAGGAUCACCCAUGUGGAAUAAAUAACGGACAGGAUAUCGAAUAUAGGAUAUACGAGAAGGGUUGAUUGGUG | 83.7 | 106 |  |  |
| GUGGUGGGUUGAGGAUAUUGGUUGUCGUUGUCCCACAUGAGGAUCACCCAUGUGGGUUGUGGUUUUGAGAAGGUUGGUUGCUGG | 18.1 | 15.9 |  |  |
| GUGUACAGAGGAUAUACACGAGGAGUUACGAAAGUAACUUCACAUGAGGAUCACCCAUGUAGAAGGCUGUACAC |  |  | 25.3 | 36.6 |
| GUGUACAGAGGAUAUACUGGAGCAUGGAAACAUGCAACCUCACAUGAGGAUCACCCAUGUAGAAGGCUGUACAC |  |  | 334 | 28.2 |
| GUGUACAGAGGAUAUGCUGGAAUCUAGCGAAGCUAGGUUCCACAUGAGGAUCACCCAUGUAGAAGGCUGUACAC |  |  | 23.3 | 14.2 |
| GUGUACGGAGGAUAUAUGUGGUGAGCAUACGCUCAAGCUUCACAUGAGGAUCACCCAUGUAGAAGGCUGUGCAC |  |  | 210 | 150 |
| GUGUACGGAGGAUAUGCUGGAAUCUAGCGAAGCUAGGUUCCACAUGAGGAUCACCCAUGUAGAAGGUCGUACAC |  |  | 39.3 | 16.1 |
| GUGUACGUAGGAUAUACAUGAGGAUCACCCAUGUGAAUAAGAUAGAAUAAGAUAAAGUGUAGAAGGACGAGUGU |  |  | 37.3 | 30.5 |
